Here are results for 19 compounds from ChEMBL document CHEMBL1138421, “Synthesis and antiproliferative activity of (2R,3R)-disubstituted tetrahydropyrans. Part 2: Effect of side chain homologation” (2007).

Each structure is given as a SMILES string.

Common to all, as to assay type: functional
In one assay the test system is WiDr. In words: Antiproliferative activity against human WiDr cells after 48 hrs by sulforhodamine B assay. The procedure, abridged: (§1)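 Dose-response curves built per compound up to 100 μM maximum; percentage of growth (PG) computed, with GI₅₀, TGI and LC₅₀ taken as concentrations giving PG +50, 0 and −50. TGI and LC₅₀ reported only when below 100 μM. Values in μM, means of two to four experiments with standard deviation.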
For orientation: In SRB staining, fixed cells bind dye roughly in proportion to their protein.

For another assay, the system named is SW1573. In words: Antiproliferative activity against human SW1573 cells after 48 hrs by sulforhodamine B assay. The note with it: SW1573, 48 h; for CC50: read-out: LC50 (the source's name). The procedure, abridged: as §1
In another assay the test system is A2780. The assay is described as follows: Antiproliferative activity against human A2780 cells after 48 hrs by sulforhodamine B assay. As to conditions: A2780, 48 h. In outline:
as §1

By GI50 is commonly meant the concentration that inhibits growth by half. Higher therefore signals less potent growth inhibition. One may read the TGI as the concentration giving total growth inhibition.

For `C=C[C@H]1CCC[C@@H]([C@H]2COC(C)(C)O2)O1`, the GI50 in the assay on WiDr was more than 100 µM.

In the case of `O=C(COC[C@H]1OCCC[C@@H]1O)OCc1ccccc1` (relative stereo), the GI50 in the assay with SW1573, in the assay on A2780 and with WiDr was more than 100 µM each time.

Turning to `O=C1COC[C@H]2OCCC[C@@H]2O1` (relative stereo), the GI50 in the assay with SW1573, with A2780 and in the assay on WiDr was more than 100 µM each time.

As to `CC(C)(C)[Si](C)(C)O[C@@H]1CCCO[C@@H]1CO/C=C/C(=O)OCc1ccccc1`, the GI50 in the assay with SW1573 came to 26 µM; in the assay with A2780 it was 26 µM; with WiDr it was 37 µM.

For `c1ccc([C@H]2OC[C@H]3OCCC[C@H]3O2)cc1`, the GI50 in the assay on SW1573, in the assay with A2780 and in the assay with WiDr was more than 100 µM in each case.

For the compound `c1cc([C@H]2OC[C@H]3OCCC[C@H]3O2)ccc1[C@H]1OC[C@H]2OCCC[C@H]2O1`, the GI50 in the assay on SW1573, in the assay with A2780 and in the assay with WiDr was more than 100 µM each time.

Regarding `CC(C)(C)[Si](C)(C)O[C@@H]1CCCO[C@@H]1COCCCO`, the GI50 with SW1573, with A2780 and in the assay with WiDr was more than 100 µM in each case.

Turning to `CC(C)(C)[Si](C)(C)O[C@@H]1CCCO[C@@H]1COCC(=O)OCc1ccccc1`, in the assay on SW1573, the GI50 is 29 µM and the TGI came out at 85 µM. Also, in the assay with A2780, the GI50 worked out at 28 µM, the LC50 (concentration giving 50% net cell kill) was 94 µM and net growth stopped (TGI) at 81 µM. Moreover, in the assay with WiDr, growth was halved (GI50) at 37 µM and the TGI amounted to 88 µM.

As for `CC(C)(C)[Si](C)(C)O[C@@H]1CCCO[C@@H]1CO/C=C/CO`, the GI50 in the assay on SW1573, with A2780 and in the assay on WiDr was more than 100 µM in each case.

Regarding `CC(C)(C)[Si](C)(C)O[C@@H]1CCCO[C@@H]1CO` (relative stereo), the GI50 in the assay with SW1573, with A2780 and with WiDr was more than 100 µM each time.

As to `COC(=O)CCOC[C@H]1OCCC[C@H]1O[Si](C)(C)C(C)(C)C`, the GI50 in the assay on SW1573, in the assay with A2780 and in the assay on WiDr was more than 100 µM each time.

For the compound `c1cc([C@H]2OC[C@H]3OCCC[C@H]3O2)nc([C@H]2OC[C@H]3OCCC[C@H]3O2)c1`, the GI50 with SW1573, in the assay with A2780 and with WiDr was more than 100 µM throughout.

Turning to `COC(=O)/C=C/OC[C@H]1OCCC[C@H]1O[Si](C)(C)C(C)(C)C` (relative stereo), the figures for the GI50 with SW1573, with A2780 and with WiDr were 50 µM, 30 µM and 36 µM, respectively. This compound showed a TGI with A2780 of 82 µM.

On to `O=C(COC[C@H]1OCCC[C@H]1O)OCc1ccccc1`, for which the GI50 with SW1573, in the assay on A2780 and in the assay with WiDr was more than 100 µM each time.

On to `CC(C)(C)[Si](C)(C)O[C@H]1CCCO[C@@H]1COCC(=O)OCc1ccccc1` (relative stereo), for which, in the assay with SW1573, it took 17 µM to inhibit growth by half (GI50), net growth stopped (TGI) at 37 µM and the CC50 is 79 µM. In the assay with A2780, this compound gave a GI50 of 17 µM, an LC50 (concentration giving 50% net cell kill) of 74 µM and a TGI of 36 µM. In the assay with WiDr, this compound showed a GI50 of 28 µM and a TGI of 91 µM.

In the case of `CC(C)(C)[Si](C)(C)O[C@H]1CCCO[C@@H]1CO` (relative stereo), the GI50 with SW1573, in the assay with A2780 and with WiDr was more than 100 µM in each case.

Regarding `C=CCOC[C@H]1OCCC[C@H]1O[Si](C)(C)C(C)(C)C` (relative stereo), in the assay on SW1573, halving of growth (GI50) required 18 µM, the TGI turned out to be 39 µM and the CC50 is 85 µM. In the assay on A2780, this compound registered a GI50 of 15 µM, an LC50 (concentration giving 50% net cell kill) of 68 µM and a TGI of 32 µM. The compound also had a GI50 with WiDr of 88 µM.

Regarding `O=C1COC[C@H]2OCCC[C@H]2O1`, the GI50 in the assay on SW1573, with A2780 and in the assay on WiDr was more than 100 µM throughout.

As to `CC(C)(C)[Si](C)(C)O[C@@H]1CCCO[C@@H]1COCC(=O)O` (relative stereo), the GI50 with SW1573, with A2780 and in the assay with WiDr was more than 100 µM in each case.
